{
  "source": "paper PMC8182972",
  "about": "(Journal of medicinal chemistry, 2011)",
  "key": {"[1]": {"tested_on": "PC12 cells expressing mutant G93A SOD1", "format": "cell-based", "conditions": "for EC50: PC12 cells expressing mutant G93A SOD1, MG132 100 nM, Calcein-AM viability"}, "Aqueous solubility": {"assay": "Aqueous solubility", "format": "physicochemical", "conditions": "for Maximum Solubility: 1% DMSO in PBS"}, "[2]": {"assay": "In vitro microsomal stability, mouse", "format": "in vitro ADME", "conditions": "5 μM, 37 °C; for CL’int: 1 h, with NADPH; for CL’int NADPH-free: absence of NADPH"}, "[3]": {"assay": "In vitro microsomal stability, human", "format": "in vitro ADME", "conditions": "37 °C; for CLint scaled at 1 h, 5 µM: human, microsomes"}, "Caco-2 monolayer cells": {"tested_on": "Caco-2 monolayer cells", "assay": "Caco-2 permeability", "format": "in vitro ADME", "conditions": "for Ratio (B→A / A→B): Caco-2 efflux ratio"}, "primary cortical neurons": {"tested_on": "primary cortical neurons", "assay": "Primary cortical neuron cell protection assay", "format": "cell-based, rat", "conditions": "MG132 100 nM; active = viability restored ≥ 5 SD from MG132 controls"}, "[4]": {"assay": "Mouse in vivo steady-state level and blood-brain barrier penetration", "parameters": "species or system mice", "how_it_was_run": "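B6SJL mice received a 300 mg/kg bolus i.p. injection of test compound. Blood and brain were collected at 0, 1, 3, 6, 12 and 24 h, flash-frozen in liquid nitrogen and stored at -80 °C. Samples were quantified by mass spectrometry with ESI ionization in MRM mode.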"}, "[5]": {"tested_on": "68 in vitro enzyme and receptor assays", "assay": "LeadProfilingScreen", "format": "binding", "conditions": "10 μM, in duplicate", "how_it_was_run": "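Test compound was screened at 10 μM in duplicate against a commercial panel of 68 enzyme and receptor assays. The panel covers common adverse CNS, cardiovascular, pulmonary and […] liabilities.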"}, "HEK293": {"tested_on": "HEK293", "assay": "Screen in other cell types: HEK293", "format": "cell-based"}, "CYP2C19": {"molecular_target": "CYP2C19 (Homo sapiens, UniProt P33261)", "sequence (P33261 whole entry)": "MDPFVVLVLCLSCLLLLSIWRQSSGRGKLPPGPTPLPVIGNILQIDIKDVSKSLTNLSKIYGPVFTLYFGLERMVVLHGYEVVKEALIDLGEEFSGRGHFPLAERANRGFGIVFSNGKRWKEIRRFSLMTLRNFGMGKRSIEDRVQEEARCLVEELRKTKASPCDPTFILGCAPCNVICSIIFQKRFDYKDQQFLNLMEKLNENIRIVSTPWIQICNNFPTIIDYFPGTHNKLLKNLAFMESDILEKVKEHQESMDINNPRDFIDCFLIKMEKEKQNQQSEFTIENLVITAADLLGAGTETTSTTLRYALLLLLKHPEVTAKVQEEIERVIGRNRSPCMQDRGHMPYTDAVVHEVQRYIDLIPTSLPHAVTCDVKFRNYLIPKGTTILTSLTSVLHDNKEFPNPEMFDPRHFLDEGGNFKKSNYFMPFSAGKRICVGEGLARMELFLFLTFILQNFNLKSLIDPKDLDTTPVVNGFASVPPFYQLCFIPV", "assay": "CYP inhibition in human liver microsomes", "format": "biochemical", "how_it_was_run": "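Reversible CYP inhibition was measured in human liver microsomes across CYP1A2, 2C9, 2C19, 2D6 and 3A4. Each isozyme used a single probe substrate, except CYP3A4, which used both testosterone and midazolam. IC50 values were derived from this. Work was done by a contract partner.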"}, "HeLa": {"tested_on": "HeLa", "assay": "Screen in other cell types: HeLa", "format": "cell-based"}, "In vivo rat PK profiling": {"assay": "In vivo rat PK profiling", "parameters": "species or system Sprague-Dawley rats", "conditions": "SD rats", "how_it_was_run": "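Sprague-Dawley rats received a single 1 mg/kg bolus of test compound, i.v. or orally. Plasma profiling gave AUC last, AUC/dose, T1/2, clearance, Vss, Cmax, Tmax and oral bioavailability (%F). Work was done by a contract partner.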"}, "SHSY-5Y": {"tested_on": "SHSY-5Y", "assay": "Screen in other cell types: SHSY-5Y", "format": "cell-based"}, "[6]": {"assay": "Metabolite profiling of 1", "format": "in vitro ADME", "conditions": "rat liver microsomes, 5 μM, in the presence of NADPH, LC/MS/MS", "how_it_was_run": "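Test compound and its [15N2]-labelled analog (5 μM) were incubated in duplicate with or without rat liver microsomes, in the presence and absence of NADPH. Aliquots were taken at 0, 10, 20, 40 and 60 min. Protein was precipitated with acetonitrile containing internal standard, and supernatants were analysed by LC/MS/MS for new peaks absent from no-microsome, no-compound and no-NADPH controls.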"}, "ALS patients": {"tested_on": "ALS patients", "conditions": "cited from earlier work"}, "[7]": {"conditions": "B6SJL, mouse, plasma, ip, 300 mg/kg"}},
  "note": "Values joined by “and” are separate entries in the source; they are usually repeats but may differ in a detail not shown here. Identical values can stand only once. “Also recorded” adds a separate entry of the source.",
  "data": [
    {"compound": "5-(4-Chloro-2,5-dimethylphenylsulfinyl)-1H-pyrazol-3(2H)-one [Compound 5]", "values": [
      {"measurement": "EC50", "setting": "[1]", "result": 2880, "unit": "nM"}
    ]},
    {"compound": "5-(3,5-Dichlorophenylsulfonyl)-1H-pyrazol-3(2H)-one [Compound 7]", "values": [
      {"measurement": "Maximum Solubility", "setting": "Aqueous solubility; 45 min", "result": "≥500", "unit": "µM"},
      {"measurement": "Maximum Solubility", "setting": "Aqueous solubility; 16 h", "result": "≥500", "unit": "µM"},
      {"measurement": "CL’int", "setting": "[2]", "result": 15.3, "unit": "mL/min/kg"},
      {"measurement": "EC50", "setting": "[1]", "result": 1410, "unit": "nM"},
      {"measurement": "CL’int", "setting": "[3]; 5 μM, 1 h, with NADPH", "result": 4.5, "unit": "mL/min/kg"},
      {"measurement": "CL’int NADPH-free", "setting": "[3]; 5 μM, absence of NADPH", "result": 1.3, "unit": "mL/min/kg"},
      {"measurement": "Papp (A→B)", "setting": "Caco-2 monolayer cells; Caco-2", "result": "27.0 10^−6 cm/s"},
      {"measurement": "Papp (B→A)", "setting": "Caco-2 monolayer cells; Caco-2", "result": "4.4 10^−6 cm/s"},
      {"measurement": "Ratio (B→A / A→B)", "setting": "Caco-2 monolayer cells", "result": 0.2},
      {"measurement": "activity in primary cortical neuron cell protection assay", "setting": "primary cortical neurons", "result": "active"}
    ]},
    {"compound": "O=c1cc(COc2cc(Cl)cc(Cl)c2)[nH][nH]1", "note": "[Compound 13, 5-((3,5-Dichlorophenoxy)methyl)-1H-pyrazol-3(2H)-one]", "values": [
      {"measurement": "concentration at 0 h", "setting": "[4]; [7]", "result": 0, "unit": "ng/mL"},
      {"measurement": "concentration at 3 h", "setting": "[4]; [7]", "result": "88800 ng/mL and 88.8 µM"},
      {"measurement": "concentration at 6 h", "setting": "[4]; [7]", "result": "90000 ng/mL and 90 µM"},
      {"measurement": "concentration at 12 h", "setting": "[4]; [7]", "result": "64400 ng/mL and 64.4 µM"},
      {"measurement": "concentration at 24 h", "setting": "[4]; [7]", "result": "1700 ng/mL and 1.7 µM"},
      {"measurement": "time of plasma peak", "setting": "[4]; mice, i.p.", "result": "3 to 6", "unit": "h"},
      {"measurement": "activity in the 68 assays of LeadProfilingScreen", "setting": "[5]", "result": "No significant activity; also recorded: no significant binding"},
      {"measurement": "solubility at 45 min", "setting": "Aqueous solubility; PBS with 1% DMSO", "result": 250, "unit": "µM"},
      {"measurement": "solubility at 16 h", "setting": "Aqueous solubility; PBS with 1% DMSO", "result": 250, "unit": "µM"},
      {"measurement": "CL’int", "setting": "[2]", "result": 64, "unit": "mL/min/kg"},
      {"measurement": "CL’int NADPH-free", "setting": "[2]", "result": 21, "unit": "mL/min/kg"},
      {"measurement": "CLint scaled at 1 h, 5 µM", "setting": "[3]; CL’int NADPH-free, absence of NADPH", "result": 13, "unit": "mL/min/kg"},
      {"measurement": "activity in HEK293 cells", "setting": "HEK293", "result": "active"},
      {"measurement": "IC50", "setting": "CYP2C19", "result": "> 50000", "unit": "nM"},
      {"measurement": "activity in HeLa cells", "setting": "HeLa", "result": "active"},
      {"measurement": "Ratio (B→A / A→B)", "setting": "Caco-2 monolayer cells", "result": "0.2–0.6"},
      {"measurement": "AUC/Dose", "setting": "In vivo rat PK profiling; 1 mg/kg i.v. single bolus", "result": 184, "unit": "ng × h/mL/dose"},
      {"measurement": "AUC/Dose", "setting": "In vivo rat PK profiling; 1 mg/kg p.o. single bolus", "result": 50, "unit": "ng × h/mL/dose"},
      {"measurement": "activity in primary cortical neuron cell protection assay", "setting": "primary cortical neurons", "result": "active"},
      {"measurement": "activity in SHSY-5Y cells", "setting": "SHSY-5Y", "result": "active"}
    ]},
    {"compound": "O=c1cc(COc2ccc(Cl)cc2)[nH][nH]1", "note": "[Compound 9, 5-((4-Chlorophenoxy)methyl)-1H-pyrazol-3(2H)-one]", "values": [
      {"measurement": "CL’int", "setting": "[2]", "result": 24.5, "unit": "mL/min/kg"},
      {"measurement": "CL’int NADPH-free", "setting": "[2]", "result": 6.1, "unit": "mL/min/kg"},
      {"measurement": "CLint scaled at 1 h, 5 µM", "setting": "[3]; CL’int, 1 h, with NADPH", "result": 15.3, "unit": "mL/min/kg"}
    ]},
    {"compound": "5-(4-Chlorophenylsulfinyl)-1H-pyrazol-3(2H)-one [Compound 4]", "values": [
      {"measurement": "maximum viability in the cytotoxicity protection assay", "setting": "[1]", "result": "~ 35%"},
      {"measurement": "EC50", "setting": "[1]", "result": "> 32000", "unit": "nM"}
    ]},
    {"compound": "5-(4-Chlorophenylsulfonyl)-1H-pyrazol-3(2H)-one [Compound 6]", "values": [
      {"measurement": "EC50", "setting": "[1]", "result": 4700, "unit": "nM"}
    ]},
    {"compound": "O=c1cc(CSc2c(Cl)cccc2Cl)[nH][nH]1", "note": "[Compound 2]", "values": [
      {"measurement": "activity in primary cortical neuron cell protection assay", "setting": "primary cortical neurons", "result": "active"}
    ]},
    {"compound": "O=c1cc(CSc2ccc(Cl)cc2)[nH][nH]1", "note": "[Compound 1]", "values": [
      {"measurement": "microsomal metabolite identified", "setting": "[6]", "result": "sulfoxide"}
    ]},
    {"compound": "Nc1nc2ccc(OC(F)(F)F)cc2s1", "note": "[riluzole]", "values": [
      {"measurement": "extension of patient lives", "setting": "ALS patients", "result": "2–3 months"}
    ]},
    {"compound": "5-(4-Chloro-2,5-dimethylphenylsulfonyl)-1H-pyrazol-3(2H)-one [Compound 8]", "values": [
      {"measurement": "EC50", "setting": "[1]", "result": 1470, "unit": "nM"}
    ]}
  ]
}
